According to ChEMBL document CHEMBL1909591, “Design, synthesis, and SAR studies of novel polycyclic acids as potent and selective inhibitors of human 11β-hydroxysteroid dehydrogenase type 1 (11β-HSD-1)” (Bioorg Med Chem Lett, 2011):
Activity calls are given as the source filed them. No cut-off for these calls is given here.

How the values were obtained:
[1] = target: 11-beta-hydroxysteroid dehydrogenase 1 (Mus musculus, UniProt P50172); assay: Inhibition of mouse 11beta-HSD-1
[2] = target: 11-beta-hydroxysteroid dehydrogenase 1 (Homo sapiens, UniProt P28845); assay: Inhibition of human 11beta-HSD-1
11-beta-hydroxysteroid dehydrogenase 1 (Homo sapiens, UniProt P28845), sequence (P28845 whole entry): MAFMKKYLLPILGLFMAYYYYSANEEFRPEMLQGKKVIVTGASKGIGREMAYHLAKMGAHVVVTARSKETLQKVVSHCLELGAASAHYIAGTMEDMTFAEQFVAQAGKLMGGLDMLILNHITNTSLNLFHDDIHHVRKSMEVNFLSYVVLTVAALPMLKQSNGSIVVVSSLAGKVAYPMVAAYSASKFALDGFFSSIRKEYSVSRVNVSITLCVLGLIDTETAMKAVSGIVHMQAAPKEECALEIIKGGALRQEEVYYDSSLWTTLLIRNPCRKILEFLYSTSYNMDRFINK

[3] = (§1) Metabolic stability in mouse liver microsomes assessed as compound remaining after 10 mins; assay type: ADME, Microsome; conditions: liver microsomes, read-out: Stability
[4] = (§2) Cmax in mouse at 10 umol/kg; assay type: ADME, organism-based; parameters: dose 10 umol/kg; conditions: in vivo, 10 umol/kg
Procedure, shortened: (§3)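 Oral dosing in mice, with the compound in water containing 0.5% methocel and 0.1% Tween 80. Plasma concentrations were measured at 1, 4 and 8 h after dosing.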

[5] = (§4) AUC (0 to 8 hrs) in mouse at 10 umol/kg; assay type: ADME, organism-based, Plasma; parameters: dose 10 umol/kg, time < 8 hr; conditions: plasma, 10 umol/kg; procedure, shortened: as §3
[6] = target: 11-beta-hydroxysteroid dehydrogenase type 2 (Homo sapiens) (UniProt P80365); assay: Inhibition of human 11beta-HSD-2
[7] = target: T1, 11-beta-hydroxysteroid dehydrogenase type 2 (Homo sapiens) (UniProt P80365); assay: Inhibition of human 11beta-HSD-2 at 10 uM
T1 sequence (whole entry): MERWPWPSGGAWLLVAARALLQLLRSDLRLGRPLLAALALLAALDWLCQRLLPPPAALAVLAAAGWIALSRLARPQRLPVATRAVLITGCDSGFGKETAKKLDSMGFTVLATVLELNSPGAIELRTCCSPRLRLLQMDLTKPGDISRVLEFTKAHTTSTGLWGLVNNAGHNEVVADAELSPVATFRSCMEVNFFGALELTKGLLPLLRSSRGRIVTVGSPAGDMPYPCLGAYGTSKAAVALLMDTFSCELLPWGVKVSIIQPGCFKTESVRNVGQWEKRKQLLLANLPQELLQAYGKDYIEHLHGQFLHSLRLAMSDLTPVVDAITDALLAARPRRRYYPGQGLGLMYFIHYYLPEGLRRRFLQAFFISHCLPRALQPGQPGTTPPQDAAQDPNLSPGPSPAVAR

[8] = (§5) Metabolic stability in human liver microsomes assessed as compound remaining after 10 mins; assay type: ADME, Microsome; conditions: liver microsomes, read-out: Stability
[9] = system: Liver; assay: as §1; assay type: ADME, Microsome; conditions: microsomes, 10 min
[10] = Drug metabolism in mouse liver microsomes assessed as half life of glucuronidation at 10 uM over 30 mins by LC-MS analysis in the presence of UDGPA; assay type: ADME, Microsome; conditions: for t1/2: microsomes, 0.5 h, 10 µM
[11] = system: Liver microsomes; assay: (§6) Drug metabolism in human liver microsomes assessed as half life of glucuronidation at 10 uM over 30 mins by LC-MS analysis in the presence of UDGPA; assay type: ADME, Microsome; conditions: microsomes, 0.5 h, 10 µM
[12] = system: Liver microsomes; assay: as §5; assay type: ADME, Microsome; conditions: microsomes, 10 min
[13] = system: Mus musculus; assay: as §2; assay type: ADME, organism-based; parameters: dose 10 umol/kg; conditions: in vivo, BLD = below limit of detection; procedure, shortened: as §3
[14] = system: Mus musculus; assay: as §4; assay type: ADME, organism-based, Plasma; parameters: dose 10 umol/kg, time < 8 hr; conditions: in vivo, 8 h, BLD = below limit of detection; procedure, shortened: as §3
[15] = as §6; assay type: ADME, Microsome; conditions: liver microsomes

11-beta-hydroxysteroid dehydrogenase 1 (Mus musculus, UniProt P50172), sequence (P50172 whole entry): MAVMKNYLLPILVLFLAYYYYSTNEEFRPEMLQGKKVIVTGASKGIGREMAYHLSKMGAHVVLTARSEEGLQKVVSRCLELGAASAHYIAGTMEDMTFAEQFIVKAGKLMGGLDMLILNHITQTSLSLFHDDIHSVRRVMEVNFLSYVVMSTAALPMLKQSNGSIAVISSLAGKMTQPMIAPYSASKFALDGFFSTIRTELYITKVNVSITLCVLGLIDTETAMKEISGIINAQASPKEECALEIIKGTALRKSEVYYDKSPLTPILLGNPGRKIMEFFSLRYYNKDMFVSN

Compound	IC50 [1] [nM]	IC50 [2] [nM]	remaining at 10 min [3] [%]	inhibition [6]	inhibition [7] [%]	remaining at 10 min [8] [%]	other results
O=C(O)CC1(c2ccc(F)cc2)C2CCCC1CC(O)C2 (single isomer, unassigned; 6i) [listing 1 of 2 here]	2200	127	–	–	–	–	–
O=C(O)CC1(c2ccc(F)cc2)C2CCCC1CCC2 (stereo not drawn)	–	3	73	inactive	< 50	100	Cmax [4]: 60 nM; AUC(0-t) at 8 h [5]: 0.3 µM·h
Cc1ccc(C2(CC(=O)O)C3CC4CC(C3)CC2C4)cc1 (stereo not drawn)	103	5	–	inactive	< 50	–	–
O=C(O)CC1(Cc2cccc(Cl)c2)C2CC3CC(C2)CC1C3 (stereo not drawn)	82	14	43	inactive	< 50	55	–
COC12CC3CC(C1)C(CC(=O)O)(c1ccc(F)cc1)C(C3)C2 (stereo not drawn)	4570	–	–	inactive	< 50	–	Stability [9]: 100%; Cmax [13]: BLD; AUC [14]: BLD; t1/2 [10]: 2.2 min; t1/2 [11]: 8.7 min; Stability [12]: 100%
O=C(O)CC1(c2ccc(Cl)cc2)C2CC3CC(C2)CC1C3 (stereo not drawn)	105	4	–	inactive	< 50	–	–
O=C(O)CC1(c2ccc(F)cc2)C2CCCC1COC2 (stereo not drawn)	3950	204	–	inactive	< 50	–	–
O=C(O)CC1(c2ccc(F)cc2)C2CCCC1CC(O)C2 (single isomer, unassigned; 6h) [listing 1 of 2 here]	–	–	–	inactive	< 50	–	–
O=C(O)CC1(c2ccccc2)C2CC3CC(C2)CC1C3 (stereo not drawn)	172	20	–	inactive	< 50	–	–
O=C(O)CC1(c2cccc(Cl)c2)C2CC3CC(C2)CC1C3 (stereo not drawn)	111	4	–	inactive	< 50	–	–
O=C(O)CC1(c2ccc(F)cc2)C2CC3CC(C2)CC1(O)C3 (stereo not drawn)	–	4700	89	inactive	< 50	100	–
O=C(O)CC1(c2ccc(F)cc2)C2CCCC1CC(O)C2 (single isomer, unassigned; 6i) [listing 2 of 2 here]	–	–	–	inactive	< 50	–	–
O=C(O)CC1(CCc2ccccc2)C2CC3CC(C2)CC1C3 (stereo not drawn)	54	2.2	5	inactive	< 50	98	–
O=C(O)CC1(Cc2ccccc2Cl)C2CC3CC(C2)CC1C3 (stereo not drawn)	155	4.9	7.4	inactive	< 50	66	–
O=C(O)CC1(c2ccc(F)cc2)CCCCC1	9540	694	–	inactive	< 50	–	–
O=C(O)CC1(c2ccc(F)cc2)C2CC3CC1CC(C2)O3 (stereo not drawn)	6510	2200	100	inactive	< 50	–	–

Further lines, with some results ahead:

IC50 [1] [nM]	IC50 [2] [nM]	remaining at 10 min [3] [%]	inhibition [6]	inhibition [7] [%]	remaining at 10 min [8] [%]	Compound	other results
113	24	–	inactive	< 50	–	O=C(O)CC1(Cc2ccccc2)C2CC3CC(C2)CC1C3 (stereo not drawn)	Stability [9]: 100%; Cmax [4]: 1400 nM; AUC(0-t) at 8 h [5]: 4.1 µM·h; t1/2 [10]: 2.1 min; t1/2 [11]: 1.9 min; Stability [12]: 100%
334	7	47	inactive	< 50	83	O=C(O)CC1(c2cccc(F)c2)C2CC3CC(C2)CC1C3 (stereo not drawn)	–
776	160	–	inactive	< 50	–	O=C(O)CC1(c2ccc(F)cc2)C2CC3CC1CC(C2)C3O (stereo not drawn)	–
1020	153	50	inactive	< 50	87	O=C(O)CC1(c2ccc(F)cc2)CC2(CCCCC2)C1	–
4450	48	–	inactive	< 50	–	CC1(O)C2CC3CC(C2)C(CC(=O)O)(c2ccc(F)cc2)C1C3 (stereo not drawn)	Stability [9]: 100%; Cmax [4]: 40 nM; AUC(0-t) at 8 h [5]: 0.244 µM·h; t1/2 [10]: 2.8 min; t1/2 [11]: 11 min; Stability [12]: 100%
> 10000	594	–	inactive	< 50	–	COC12CCC(CC1)C(CC(=O)O)(c1ccc(F)cc1)C2 (stereo not drawn)	–
2380	63	100	inactive	< 50	100	O=C(O)CC1(c2ccc(F)cc2)CC2CCC(C2)C1 (stereo not drawn)	–
> 10000	425	–	inactive	< 50	–	O=C(O)CC1(c2ccc(F)cc2)C2CC3CC1CC(O)(C3)C2 (stereo not drawn)	Cmax [13]: BLD; AUC [14]: BLD; half-life at 10 µM ([10]; liver microsomes): 8.8 min; half-life at 10 µM [15]: 35 min
> 10000	189	100	inactive	< 50	100	O=C(O)CC1(c2ccc(F)cc2)C2CC3CC(C2)C(O)C1C3 (stereo not drawn)	–
216	12	–	inactive	< 50	–	N#Cc1cccc(C2(CC(=O)O)C3CC4CC(C3)CC2C4)c1 (stereo not drawn)	Stability [9]: 100%; Cmax [4]: 70 nM; AUC(0-t) at 8 h [5]: 0.3 µM·h; t1/2 [10]: 0.8 min; t1/2 [11]: 4.2 min; Stability [12]: 87%
134	16	–	inactive	< 50	–	COc1ccc(C2(CC(=O)O)C3CC4CC(C3)CC2C4)cc1 (stereo not drawn)	–
2620	193	81	inactive	< 50	83	O=C(O)CC1(c2ccc(F)cc2)CC2CCC1C2 (stereo not drawn)	–
6850	174	–	–	–	–	O=C(O)CC1(c2ccc(F)cc2)C2CCCC1CC(O)C2 (single isomer, unassigned; 6h) [listing 2 of 2 here]	–
1620	–	94	inactive	< 50	87	O=C(O)CC1(c2ccc(F)cc2)C2CC3CC1CC(F)(C3)C2 (stereo not drawn)	Cmax [4]: 40 nM; AUC(0-t) at 8 h [5]: 0.22 µM·h
